# RGS4 pot – RGS4 potentiators or activators, primary screen, cell-based, HEK293 M3R inducible RGS4, calcium flux; carbachol calcium flux Fluo4; hits give low values; B-score at 10 µM; actives 0.92% (n = 310,000);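 active means B-score of the integrated calcium signal more than 4 SD below the library mean, with starting fluorescence not abnormally high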;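 further: negative B-score means reduced calcium response which marks RGS4 activation or potentiation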
#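 test system = HEK293 cells with stable M3R and inducible RGS4 | schedule = recording 10 s baseline at 1 Hz, 100 s post-agonist | technique = Fluo4-AM (2 µM) calcium-flux fluorescence, kinetic read | measure = Agonist-evoked peak-minus-minimum fluorescence over baseline, integrated ratio, B score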
# RGS4 inh – RGS4 inhibitors, primary screen, cell-based, HEK293 M3R inducible RGS4, calcium flux; Regulator of G-protein signaling 4 (Homo sapiens), P49798; Fluo-4 calcium flux; hits give high values; triggered by carbachol at its EC20; B-score at 10 µM; actives 0.45% (n = 310,000); AID 463165, 2010;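 active means B-score, a plate-corrected calcium signal, over three deviations above library mean, with baseline fluorescence within five deviations of library mean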;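 further: RGS4 expression induced by doxycycline in cells with stable M3 receptor; B-score is computed from the integrated fluorescence ratio over baseline after carbachol; higher B-score means a larger calcium signal and so more RGS4 inhibition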
# Target sequence (P49798 whole entry, looked up): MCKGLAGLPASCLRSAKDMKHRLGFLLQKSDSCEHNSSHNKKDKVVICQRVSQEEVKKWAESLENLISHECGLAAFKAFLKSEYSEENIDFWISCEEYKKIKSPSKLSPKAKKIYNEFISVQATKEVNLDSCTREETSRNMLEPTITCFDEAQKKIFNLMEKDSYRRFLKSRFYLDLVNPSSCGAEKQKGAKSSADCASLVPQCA
# MrgX1 ag – agonists of human MrgX1 receptor, primary screen, HEK293 cells, Fluo-4 calcium flux. actives 0.44% (n = 310,000). Fluo-4 calcium fluorescence, agonist mode; hits give high values. B-score at 10 µM. AID 588627, 2011. Mas-related G-protein coupled receptor member X1 (Homo sapiens), Q96LB2;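 active means calcium response B-score plate-corrected fluorescence ratio at least 3 library SD, with starting fluorescence B-score inside 5 SD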
# Target sequence (Q96LB2 whole entry, looked up): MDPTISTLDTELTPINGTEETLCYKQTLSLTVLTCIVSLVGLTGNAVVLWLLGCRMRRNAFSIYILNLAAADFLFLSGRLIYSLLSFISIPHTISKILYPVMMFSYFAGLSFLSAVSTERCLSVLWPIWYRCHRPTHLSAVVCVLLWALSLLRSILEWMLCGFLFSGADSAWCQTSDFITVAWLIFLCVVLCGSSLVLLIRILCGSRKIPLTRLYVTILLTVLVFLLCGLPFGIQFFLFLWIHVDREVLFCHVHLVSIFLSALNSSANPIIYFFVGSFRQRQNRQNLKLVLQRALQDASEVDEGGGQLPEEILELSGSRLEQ
#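 Material: HEK293 cells stably expressing human MrgX1 receptor | Quantity: 15,000 cells per well | Times: Cells plated overnight, dye loaded 0.5 h 37 °C, 0.5 h room temperature | Measured by: Kinetic Fluo-4 NW fluorescence of intracellular calcium | Control set: Positive and negative controls per plate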
# MrgX1 antag – antagonists of human MrgX1 receptor, primary screen, HEK293 cells, Fluo-4 calcium flux; actives 1.3% (n = 310,000); Mas-related G-protein coupled receptor member X1 (Homo sapiens), Q96LB2; B-score at 10 µM; AID 588676, 2011; BAM8-22 antagonism; hits give low values;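 active means calcium-response B-score plate-corrected more than 3 library SD below zero, starting fluorescence within 5 deviations, no agonist response on first addition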;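 further: peak minus trough fluorescence over baseline after final BAM8-22 challenge near maximal dose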
# MrgX1 PAM – positive allosteric modulators of MrgX1, primary screen, HEK293 cells, Fluo-4 calcium flux; FDSS; hits give high values; actives 0.63% (n = 310,000); B-score at 10 µM; Mas-related G-protein coupled receptor member X1 (Homo sapiens), Q96LB2;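 active means plate-corrected calcium response at least 3 library SD above typical, normal starting fluorescence, not activating the receptor alone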;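 further: compound read alongside a low EC10 to EC30 dose of BAM8-22 agonist; peak minus trough fluorescence over baseline measured at the second addition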
# MrgX1 ag reconf – MrgX1 receptor agonists, duplicate retest, confirmation, HEK293 cells, Fluo-4 calcium flux; shares compounds with MrgX1 ag; Fluo-4 calcium fluorescence, FDSS; activation, % at 10 µM; actives 78% (n = 600); AID 602412, 2012;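 active means calcium signal rise, corrected for plate position, at least 3 library SD high, with starting brightness within 5 such deviations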
# HEK293 Ca flux – nonspecific calcium signal in parental HEK293, confirmation, counter-screen for MrgX1 antagonist project, parental HEK293 cells, Fluo-4 calcium flux | shares compounds with MrgX1 antag | Fluo-4 calcium fluorescence, FDSS | fluorescence ratio F(max-min)/F0 at 10 µM | actives 2% (n = 4,000) | AID 624111, 2012;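 active means duplicate-averaged calcium fluorescence ratio at least three times the standard deviation of buffer wells, a nonspecific response in parental cells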
# HEK293 Ca counter – calcium response in parental HEK293 cells, primary screen, counter-screen for MrgX1 allosteric activator project, cell-based, Fluo-4 calcium flux, duplicate; shares compounds with MrgX1 antag; Fluo-4 fluorescence ratio; hits give high values; fluorescence ratio F(max-min)/F0 at 10 µM; actives 0.4% (n = 4,000); AID 624114, 2012;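 active means calcium fluorescence ratio, averaged over duplicates, at least 3 SD of the buffer-well ratio, meaning a nonspecific response in receptor-free cells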;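 further: untransfected parental HEK293 lacking MrgX1 used as counterscreen for MrgX1 allosteric activators; fluorescence change taken during the second addition on a kinetic imager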
# HEK293 Ca cntr2 – calcium response in parental HEK293 cells, primary screen, counter-screen for MrgX1 agonist project, cell-based, Fluo-4 calcium flux, duplicate, agonist mode | shares compounds with MrgX1 antag | Fluo-4 calcium fluorescence (FDSS); hits give high values | fluorescence ratio F(max-min)/F0 at 10 µM | actives 8.7% (n = 4,000);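 active means calcium fluorescence ratio at least three times the spread of buffer wells, meaning a non-specific response in parental cells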
# Active calls of the source: *; i = inactive; . = no result given. Compounds with a hit are over-represented: about 3.5% of the library has one in this group of screens.
SMILES,RGS4 pot,RGS4 inh,MrgX1 ag,MrgX1 antag,MrgX1 PAM,MrgX1 ag reconf,HEK293 Ca flux,HEK293 Ca counter,HEK293 Ca cntr2
O=C(c1ccc(Cl)cc1)N1CCCOC1,i,i,50*,i,i,i,i,i,i
CNc1cccc2c1C(=O)c1ccccc1C2=O,i,i,i,i,i,.,.,.,.
CC(C)CCn1c(N2CCCC2)nc2c1c(=O)n(C)c(=O)n2C,i,i,i,i,i,.,.,.,.
CCOc1ccc(N/C(N)=N/c2nc(C)cc(C)n2)cc1,i,i,142*,i,i,434%*,i,i,94*
O=C(N/N=C/c1c[nH]c2ccccc12)c1cc(-c2ccc(-c3ccccc3)cc2)n[nH]1,i,i,i,i,i,.,.,.,.
CCOC(=O)c1[nH]c2ccc(F)cc2c1N=C(C)N(CC)CC,i,i,50*,i,i,116%*,i,i,i
COc1cc(/C=C2/C(=N)N3N=C(C(C)C)SC3=NC2=O)ccc1OS(=O)(=O)c1ccccc1,i,i,i,i,i,.,.,.,.
COc1cc(C(C[N+](=O)[O-])c2c(C)cc3ccccn23)ccc1O (stereo unspecified),i,i,i,i,i,.,.,.,.
CCSc1nc2ccccc2n1CCOc1ccccc1,i,i,i,i,i,.,.,.,.
O=S(=O)(Nc1cccc(-c2ccc3nncn3n2)c1)c1cccc(F)c1,i,i,37*,i,i,177%*,i,i,i
Cc1cc(C)cc(NC(=O)Nc2ccc(N3CCCCC3)cc2)c1,i,i,30*,i,i,i,i,i,i
CCCCNc1cc(C)nc(NCc2ccccc2)n1,i,i,29*,i,i,241%*,i,i,i
O=[N+]([O-])c1cccc(-c2noc(-c3ccco3)n2)c1,i,i,i,i,i,.,.,.,.
CCOc1ccc(CSC(=N)N)cc1Cl,i,i,33*,i,i,179%*,i,i,i
Nc1nc2ccccc2cc1-c1cccs1,i,i,45*,i,i,196%*,i,i,i
Cc1nc(N2CCN(C(=O)c3cnccn3)CC2)c2c3c(sc2n1)CC(C(C)(C)C)CC3 (stereo unspecified),i,i,i,i,i,.,.,.,.
CC(C)(C)c1cc(C(c2cccnc2)N2CCN(CCO)CC2)cc(C(C)(C)C)c1O (stereo unspecified),i,i,32*,i,i,263%*,i,i,53*
S=C(Nc1ccc(Br)cc1)N1CCN(c2ccccn2)CC1,i,i,i,i,i,.,.,.,.
CC(=O)Nc1sc(N/N=C/c2ccccc2)nc1-c1ccc(C)cc1,i,i,i,i,i,.,.,.,.
O=C(O)c1cnn(-c2nc(-c3cccc(F)c3)cs2)c1C(F)(F)F,i,i,48*,i,i,156%*,i,i,i
CC1=C(C)CS(=O)N(S(=O)(=O)c2ccccc2)C1 (stereo unspecified),i,i,i,i,i,.,.,.,.
CC(C)(C)C(=O)/C=c1\s/c(=C\c2ccc(-c3ccc([N+](=O)[O-])cc3)o2)c(=O)n1CC(=O)NC(N)=O,i,i,82*,i,i,464%*,0.017*,i,89*
COc1ccc(C(=O)c2no[n+]([O-])c2C(=O)c2ccc(OC)cc2)cc1,i,i,67*,i,i,186%*,i,i,57*
CC(=O)Nc1ccc(S(=O)(=O)N2C(=O)c3cccc4cccc2c34)cc1,i,i,i,i,i,.,.,.,.
O=C(CCC(=O)OCC(=O)c1cccc([N+](=O)[O-])c1)Nc1cccc(Cl)c1Cl,i,i,i,i,i,.,.,.,.
SMILES,RGS4 pot,RGS4 inh,MrgX1 ag,MrgX1 antag,MrgX1 PAM,MrgX1 ag reconf,HEK293 Ca flux,HEK293 Ca counter,HEK293 Ca cntr2
O=C(N[C@@H](Cc1ccccc1)C(=O)O)c1cccs1,i,i,i,i,i,.,.,.,.
Cc1cccc(C)c1NC(=O)C(=O)NCCc1c[nH]c2ccccc12,i,i,41*,i,i,i,i,49*,i
COc1ccc(NC(=O)C2CCCN2C(=O)Nc2ccc(OC)cc2)cc1 (stereo unspecified),i,i,.,.,.,.,.,.,.
N=C1/C(=C\c2ccc(-c3cc(Cl)cc(Cl)c3)o2)C(=O)N=C2SC=C(c3ccccc3)N12,i,i,i,i,i,.,.,.,.
N/C(=N\OC(=O)c1ccc(=O)n(Cc2ccc(Cl)cc2)c1)c1ccccn1,i,i,i,i,i,.,.,.,.
NS(=O)(=O)c1ccc(CCNC(=O)C(=O)C2C(=O)Nc3ccccc32)cc1 (stereo unspecified),i,i,i,i,i,.,.,.,.
COc1ccccc1N=C1NC(=O)/C(=C/c2ccc(N(C)C)cc2)S1,i,i,65*,i,i,i,0.22*,i,128*
O=C(O)CCc1ccc(-c2ccc(Cl)cc2)n1Cc1ccco1,i,i,38*,i,i,159%*,i,i,i
Cc1ccc(-n2nc(C)c3c2OC(N)=C(C#N)C3c2ccccc2F)cc1 (stereo unspecified),i,i,27*,i,i,163%*,i,i,i
CC(=O)Cc1nsc(NC(=O)c2oc(-c3ccccc3Cl)cc2C)n1,i,i,36*,i,i,112%*,i,i,i
Cc1[nH]n(-c2ccc(Cl)cc2)c(=O)c1C(=O)c1ccccc1,i,i,40*,i,i,82%*,i,i,i
CCN(c1nc(N)c(C(=O)N=C(N)N)nc1Cl)C(C)C,i,i,36*,i,i,233%*,i,i,i

# Screening results from PubChem BioAssay.
